In ChEMBL document CHEMBL1156065, “Structure-activity relationship study on alpha1 adrenergic receptor antagonists from beer” (Bioorg Med Chem Lett, 2009) one finds IC50 data, which are given here for nine compounds.

In test [1] the target is T1, Alpha-1A adrenergic receptor (Rattus norvegicus, UniProt P43140).
T1 sequence (P43140 whole entry): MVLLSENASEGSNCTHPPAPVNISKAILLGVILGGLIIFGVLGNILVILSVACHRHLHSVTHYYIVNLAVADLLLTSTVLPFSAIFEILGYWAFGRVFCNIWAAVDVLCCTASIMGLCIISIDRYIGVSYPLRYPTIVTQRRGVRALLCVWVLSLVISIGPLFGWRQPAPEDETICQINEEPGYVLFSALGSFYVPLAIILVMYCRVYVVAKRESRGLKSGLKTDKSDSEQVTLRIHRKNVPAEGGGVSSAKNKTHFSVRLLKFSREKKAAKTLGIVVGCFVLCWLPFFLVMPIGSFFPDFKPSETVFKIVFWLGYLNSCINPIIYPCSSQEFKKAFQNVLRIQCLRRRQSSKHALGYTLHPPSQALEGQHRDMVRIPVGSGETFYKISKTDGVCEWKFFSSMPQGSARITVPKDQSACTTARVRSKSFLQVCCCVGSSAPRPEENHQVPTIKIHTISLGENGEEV
The test can be described thus: Antagonist activity at rat alpha1A adrenoceptor assessed as inhibition of phenylephrine-induced contraction of caudal artery. Format: functional, tissue-based. The method in brief:
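Isometric tension at 1 g resting load, equilibrated 30 to 60 min with repeated washes. Contraction induced by submaximal phenylephrine. After the response stabilized, test sample was added at increasing concentrations, up to 15 min per concentration or until the response was stable.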

The target of test [2] is T1, Alpha-1A adrenergic receptor. Put plainly: Displacement of [3H]prazosin from rat salivary gland alpha1A adrenoceptor. The method in brief:
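Rat salivary gland homogenate incubated with test samples and 0.06 nM [3H]-prazosin at 22 °C for 60 min. Stopped by vacuum filtration through glass-fiber filters, washed with 50 mM Tris–HCl, counted by liquid scintillation. Nonspecific binding defined with phentolamine and subtracted from total binding. IC50 taken as the concentration inhibiting specific binding by 50%.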

Where only a bound is given, the exact number is not on record here.

Turning to `N=C(N)NCCCCNC(=O)/C=C/c1ccc2c(c1)[C@@H](C(=O)NCCCCNC(=N)N)[C@H](c1ccc(O)cc1)O2`, the concentration for half-maximal inhibition (IC50) in test [1] amounted to 14.3 µM; in test [2] it was 0.29 µM.
In the case of `N=C(N)NCCCCNC(=O)/C=C/c1ccc2c(c1)[C@H](C(=O)NCCCCNC(=N)N)[C@@H](c1ccc(O)cc1)O2` [HORDATINE A], the results for the concentration for half-maximal inhibition (IC50) in test [1] and in test [2] were 19.3 µM and 0.31 µM, respectively.
The corresponding values for `COC(=O)[C@H]1c2cc(/C=C/C(=O)NCCCCNC(=N)N)ccc2O[C@@H]1c1ccc(O)cc1` are 42.2 µM and 2.16 µM.
Turning to `N=C(N)NCCCCNC(=O)/C=C/c1ccc2c(c1)[C@@H](C(=O)NCCCCNC(=N)N)[C@@H](c1ccc(O)cc1)O2`, the 50% inhibitory concentration (IC50) in test [1] is 17.7 µM; in test [2], 2.44 µM.
Take `N=C(N)NCCCCNC(=O)[C@H]1c2cc(/C=C/C(=O)O)ccc2O[C@@H]1c1ccc(O)cc1`: the 50% inhibitory concentration (IC50) in test [1] and in test [2] was over 100 µM in each case.
On to `COC(=O)[C@@H]1c2cc(/C=C/C(=O)NCCCCNC(=N)N)ccc2O[C@H]1c1ccc(O)cc1`, for which the concentration for half-maximal inhibition (IC50) in test [1] amounted to 9.72 µM; in test [2], 0.56 µM.
The corresponding values for `N=C(N)NCCCCNC(=O)[C@@H]1c2cc(/C=C/C(=O)O)ccc2O[C@H]1c1ccc(O)cc1` are over 100 µM and over 100 µM.
The corresponding values for `N=C(N)NCCCCNC(=O)/C=C/c1ccc(O)cc1` are over 100 µM and 57.6 µM.
As for `N=C(N)NCCCCNC(=O)/C=C/c1ccc2c(c1)[C@H](C(=O)NCCCCNC(=N)N)[C@H](c1ccc(O)cc1)O2` [APERIDINE], the values for the IC50 in test [1] and in test [2] were 4.9 µM and 0.42 µM, respectively.
